# Screening data (PubChem BioAssay)
# SENP8 block-1 = blocks human SENP8 cleavage of Nedd8 substrate | Q96LD8 | 360,000 tested, 0.64% active | AID 602440 | recombinant SENP8, Nedd8 substrate fluorescence | inhibition, % at 20 µM; in the data active means inhibition mostly above about 40%, no sharp cut-off; inactive means mostly below about 27%
# SENP7 inh = SENP7 protease inhibition; Q9BQF6; recombinant SENP7, Z-RLRGG-aminoluciferin luminescence, 40 min; inhibition, % at 5 µM; 330,000 tested, 1.5% active; AID 434973;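 active means inhibition above about 50% at the single test dose, limit read from the data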;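 further: plate controls were DMSO with enzyme for no effect and no enzyme buffer wells for full effect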
# SENP8 block-2 = inhibitors of human SENP8 protease. Q96LD8. purified SENP8, Z-RLRGG-aminoluciferin cleavage, luminescence. inhibition, % at 10 µM. 330,000 tested, 1.2% active; in the data active means inhibition above about 50%
# UCH37 inh = inhibitors of human deubiquitinating enzyme UCH37 | Q9Y5K5 | purified proteasome/UCH37, Ub-AMC cleavage fluorescence | inhibition, % (test concentration not listed) | 330,000 tested, 0.33% active;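 active means mean inhibition over replicate wells above about 20%, limit read from the data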;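 further: 0% = compound-free wells with enzyme and 100% = wells lacking proteasome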
#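 system = Proteasome-associated human UCH37 deubiquitinase | amount = 0.15 nM proteasome as dispensed | medium = pH 7.4 Tris-HCl (50 mM) with ovalbumin, ATP-MgCl2, DTT | incubation = 30 min preincubation with enzyme, 25 min cleavage at room temperature | detection = AMC fluorescence 355/460 nm | read-out basis = percent inhibition | controls = no-proteasome and no-compound wells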
# SENP6 block = inhibitors of human SENP6 protease | Q9GZR1 | Recombinant SENP6 catalytic domain, aminoluciferin luminescence | inhibition, % at 10 µM | 330,000 tested, 1.8% active;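 active means inhibition above about 50% at the single tested dose, limit read from the data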;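 further: plate controls were DMSO wells with enzyme for no effect and DMSO wells lacking enzyme for full effect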
# Target sequence (Q9GZR1 628-1112 limits assumed): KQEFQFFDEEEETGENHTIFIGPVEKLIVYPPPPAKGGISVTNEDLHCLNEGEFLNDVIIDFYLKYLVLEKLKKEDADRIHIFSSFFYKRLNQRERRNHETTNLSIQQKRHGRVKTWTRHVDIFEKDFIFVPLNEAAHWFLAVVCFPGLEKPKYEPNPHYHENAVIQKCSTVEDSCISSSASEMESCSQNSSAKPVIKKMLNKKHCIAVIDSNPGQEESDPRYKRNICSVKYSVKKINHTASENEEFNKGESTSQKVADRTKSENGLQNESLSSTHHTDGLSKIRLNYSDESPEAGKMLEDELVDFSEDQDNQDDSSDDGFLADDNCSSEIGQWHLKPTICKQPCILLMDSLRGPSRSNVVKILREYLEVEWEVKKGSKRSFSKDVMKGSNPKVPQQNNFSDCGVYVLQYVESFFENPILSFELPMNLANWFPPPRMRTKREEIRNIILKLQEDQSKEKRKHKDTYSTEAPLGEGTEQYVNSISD
# SENP1 FRET inh = blocks the human SENP1 SUMO protease catalytic domain. Q9P0U3. inhibition, % at 10 µM. 360,000 tested, 0.21% active. AID 624204. recombinant SENP1 catalytic domain, CyPet-SUMO1-YPet FRET cleavage;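 active means inhibition at least 30% at 10 µM, raw YFP signal under a set limit, fluorescence ratio 0.5 to 1.5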;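 further: 0% = enzyme with DMSO and 100% = no enzyme wells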
#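 Test system: hSENP1 catalytic domain, recombinant; Amount: 20 pM final SENP1 enzyme; Medium: Tris pH 8 buffer plus EDTA, NaCl, BME, BSA, NP40, catalase; Schedule: 50 min enzyme reaction, room temperature, light-protected; Technique: FRET fluorescence in CFP and YFP emission channels; Controls: no-enzyme wells low, DMSO-plus-enzyme wells high control.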
# SENP8 conf = human SENP8 inhibition, confirmed; shares compounds with SENP7 inh; Recombinant SENP8, Z-RLRGG-aminoluciferin luminescence, 60 min; inhibition, % at 12.5 µM; 6,200 tested, 40% active;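 active means mean inhibition across replicates above about 50%, limit read from the data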
# SENP6 confirm = human SENP6 inhibition, confirmed | 6,200 tested, 58% active | shares compounds with SENP7 inh | inhibition, % at 12.5 µM | recombinant SENP6, Z-RLRGG-aminoluciferin luminescence
# SENP7 confirm = confirmation of human SENP7 protease inhibitors. recombinant SENP7, Z-RLRGG-aminoluciferin luminescence, 40 min. shares compounds with SENP7 inh. inhibition, % at 12.5 µM. 6,200 tested, 69% active. AID 488917
# Casp3 SENP sel = caspase-3 inhibition (SENP selectivity assay); shares compounds with SENP7 inh; purified caspase-3, Z-DEVD-aminoluciferin luminescence, 60 min; inhibition, % at 12.5 µM; 6,200 tested, 60% active;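 active means mean inhibition above about 50%, limit read from the data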;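 further: plate controls were enzyme with DMSO for no effect and wells without caspase-3 for full effect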
# Target sequence (P42574 28-227 limits assumed): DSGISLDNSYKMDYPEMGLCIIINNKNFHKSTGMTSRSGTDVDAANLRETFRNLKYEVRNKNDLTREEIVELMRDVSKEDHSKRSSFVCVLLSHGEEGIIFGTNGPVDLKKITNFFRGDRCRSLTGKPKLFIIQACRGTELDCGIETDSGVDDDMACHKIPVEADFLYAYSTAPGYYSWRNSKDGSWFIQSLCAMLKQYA
# Luc interf = counter-screen for SENP inhibitors: luminescence interference; inhibition, % at 12.5 µM; shares compounds with SENP7 inh; 6,200 tested, 39% active; Pre-incubated SENP8/Z-RLRGG-aminoluciferin, luciferase luminescence interference;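 active means mean inhibition above about 50% when retested at one dose, limit read from the data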;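 further: plate controls were DMSO wells with completed reaction for no effect and substrate without enzyme for full effect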
# The depositor's hits bear a star; i = inactive; . = no result given. This is a sample that favours compounds with a hit; in the whole collection about 2.6% have one here.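 How the source made its calls, unless noted: active means mean inhibition above about 50% in the one-dose retest (limit read from the data); inactive means the rest.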
SMILES,SENP8 block-1,SENP7 inh,SENP8 block-2,UCH37 inh,SENP6 block,SENP1 FRET inh,SENP8 conf,SENP6 confirm,SENP7 confirm,Casp3 SENP sel,Luc interf
COc1cc(C=NNC(=O)c2cccc([N+](=O)[O-])c2)ccc1OC(=O)c1ccco1,.,.,.,2,.,.,.,.,.,.,.
CCCc1nc(SCC(=O)c2ccc3c(c2)NC(=O)CO3)[nH]c(=O)c1CC,5,.,.,.,.,0,.,.,.,.,.
Cc1ccc(-c2ccc(C=Nn3cnnc3)o2)c(Br)c1,.,.,.,-11,.,.,.,.,.,.,.
COc1ccccc1-c1c(C#N)c(N)nc2c1CCc1ccccc1-2,-394,78*,78*,i,96*,-26,7,8,12,3,3
O=C(Nc1ccc(Cl)c(Cl)c1)Nc1ccccc1C(=O)O,-262,101*,98*,-13,100*,-1,4,101*,104*,100*,100*
CC(=Nc1cccc(O)c1)c1sc2ccccc2c1O,-5,90*,90*,0,91*,-75,84*,82*,93*,54*,72*
CSc1ncccc1C(=O)OCC(=O)c1cc(C)n(CC2CCCO2)c1C (centres undefined),16,78*,83*,2,88*,0,92*,92*,99*,93*,32
O=C(NN=Cc1ccncc1)c1ccc(OCc2ccccc2)cc1,.,.,.,1,.,.,.,.,.,.,.
Oc1ccc(-c2cc(-c3ccc(O)cc3)nc(-c3ccccc3)n2)cc1,-76,2,-7,-6,-27,0,.,.,.,.,.
CCCCC(=O)OCC(=O)c1ccc(OCC)cc1,9,51*,40,1,55*,1,20,36,80*,64*,46
CCC(=O)Oc1ccc(-c2nc(-c3cccnc3)no2)cc1,25,99*,97*,2,97*,2,99*,100*,103*,99*,98*
COc1cccc(C(=O)Nc2nc(C)cs2)c1,15,42,17,4,52*,3,31,32,72*,69*,50*
O=C(O)c1ccc(OC2CSC2)cc1,22,-1,40,5,52*,-1,55*,54*,26,13,38
COc1ccc2[nH]c3c(c2c1)CCn1c-3nc2ccccc2c1=O,i,80*,-8,-49,26,-20,7,10,23,18,4
Cc1ccc(C)c(NC(=O)c2ccccn2)c1,14,19,2,1,16,1,.,.,.,.,.
COc1ccc(NC(=O)c2cccc(S(=O)(=O)N3CCOCC3)c2)cc1,14,-7,-8,2,-8,2,.,.,.,.,.
CC1CCc2c(sc(NC(=O)c3ccco3)c2C(=O)O)C1 (centres undefined),-107,5,62*,4,78*,1,78*,72*,88*,66*,65*
CCCN1CCN(CCCNC(=O)c2cc3c(s2)-c2c(C)cccc2OC3)CC1,-295,-1,8,i,-2,-10,.,.,.,.,.
O=C(COc1ccc(Cl)cc1Cl)Nc1ccc(Cl)cn1,-4,1,72*,4,84*,2,44,43,47,59*,31
O=C(Nc1ccc(Cl)cn1)c1cccc(F)c1,17,89*,73*,1,91*,2,83*,85*,97*,92*,81*
O=C(Nc1ccc2ccccc2n1)c1ccc(Cl)cc1,0,72*,50*,-4,56*,-1,25,48,59*,59*,16
O=C(c1ccccc1)n1c(=S)nc2ccccn21,2,90*,70*,4,78*,1,2,74*,93*,57*,15
COc1cccc(C=Nc2ccc(N3CCOCC3)cc2)c1O,27,-17,-22,4,-6,8,.,.,.,.,.
Cc1ccc(C(=O)Nc2cccc3cccnc23)cc1C,-7,63*,51*,1,69*,2,43,63*,86*,43,40
Oc1ccccc1C=Nc1c(-c2ccco2)nc2ccccn12,.,.,.,-85,.,.,.,.,.,.,.
SMILES,SENP8 block-1,SENP7 inh,SENP8 block-2,UCH37 inh,SENP6 block,SENP1 FRET inh,SENP8 conf,SENP6 confirm,SENP7 confirm,Casp3 SENP sel,Luc interf
Cc1cccn2c1nc(=S)n2C(=O)c1ccco1,-10,.,.,0,.,1,.,.,.,.,.
COC(=O)c1sc(NC(=O)c2cc3c(s2)CCCC3)nc1C,-221,80*,35,-10,23,-3,34,34,90*,52*,40
O=C1NC(=S)S/C1=C/c1ccc(OC(=O)c2ccco2)cc1,27,29,46,.,76*,25,21,32,9,26,10
CC(C)Oc1ccc(CNC(=S)NN=Cc2cccnc2)cc1,.,.,.,4,.,.,.,.,.,.,.
CCOc1ccc(-c2c(C(=O)NN=Cc3ccc(Cl)cc3)nnn2-c2nonc2N)cc1,.,.,.,4,.,.,.,.,.,.,.
COc1ccccc1Nc1nc(-c2cccnc2)cs1,16,53*,50*,3,67*,0,-26,39,78*,42,60*
Nc1ccc2nc(-c3cccs3)[nH]c2c1,-313,0,20,i,39,-33,.,.,.,.,.
CC(=NNC(=O)CN1CCN(S(=O)(=O)c2ccc(C)cc2)CC1)c1ccco1,.,.,.,1,.,.,.,.,.,.,.
S=c1[nH]nc(-c2n[nH]c3c2CCC3)n1N=C/C=C/c1ccco1,.,.,.,11,.,.,.,.,.,.,.
COc1ccccc1C=c1sc2nc(-c3ccccc3OC)nn2c1=O,.,.,.,0,.,.,.,.,.,.,.
COc1cccc(C=Nn2c(=S)n(C)c3cc(C)c(C)cc32)c1OC,.,.,.,2,.,.,.,.,.,.,.
CC(C)OCCCNC(=O)C(=O)NN=Cc1ccc(OCc2ccccc2)cc1,.,.,.,10,.,.,.,.,.,.,.
O=C(c1ccccc1)c1ccc(Cn2cc(-c3ccccc3)nn2)cc1,13,52*,58*,0,61*,0,52*,65*,83*,31,17
